# Measurements reported in ChEMBL document CHEMBL1138430, “Novel tetrahydroisoquinolines are histamine H3 antagonists and serotonin reuptake inhibitors” (Bioorg Med Chem Lett, 2007).
# pKi: −log10 of the molar value. The source made the active and inactive calls. No cut-off for these calls is given here.
# What was measured:
# Rattus norvegicus [1] = test: Ex vivo receptor occupancy at SERT in rat at 0.3 mg/kg, sc; type: functional; conditions: route subcutaneous
# Summary of the method: (§1)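 Ex vivo receptor occupancy was measured in rat brain at SERT and at the H3 receptor after a single subcutaneous dose. Brain drug concentrations were determined alongside occupancy.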
# Brain = test: Drug level in rat brain at 0.3 mg/kg, sc; type: ADME, organism-based; parameters: dose 0.3 mg/kg, route subcutaneous; conditions: in vivo, read-out: Drug uptake
# [2] = test system: Voltage-gated potassium channel; test: Binding affinity for potassium channel at 1 uM; type: protein assay; conditions: human
# [3] = target: Sodium-dependent noradrenaline transporter (Homo sapiens, UniProt P23975); test: Inhibition of [3H]nisoxetine uptake in human NET expressed in MDCK cells; type: cell-based
# Sodium-dependent noradrenaline transporter, sequence (P23975 whole entry): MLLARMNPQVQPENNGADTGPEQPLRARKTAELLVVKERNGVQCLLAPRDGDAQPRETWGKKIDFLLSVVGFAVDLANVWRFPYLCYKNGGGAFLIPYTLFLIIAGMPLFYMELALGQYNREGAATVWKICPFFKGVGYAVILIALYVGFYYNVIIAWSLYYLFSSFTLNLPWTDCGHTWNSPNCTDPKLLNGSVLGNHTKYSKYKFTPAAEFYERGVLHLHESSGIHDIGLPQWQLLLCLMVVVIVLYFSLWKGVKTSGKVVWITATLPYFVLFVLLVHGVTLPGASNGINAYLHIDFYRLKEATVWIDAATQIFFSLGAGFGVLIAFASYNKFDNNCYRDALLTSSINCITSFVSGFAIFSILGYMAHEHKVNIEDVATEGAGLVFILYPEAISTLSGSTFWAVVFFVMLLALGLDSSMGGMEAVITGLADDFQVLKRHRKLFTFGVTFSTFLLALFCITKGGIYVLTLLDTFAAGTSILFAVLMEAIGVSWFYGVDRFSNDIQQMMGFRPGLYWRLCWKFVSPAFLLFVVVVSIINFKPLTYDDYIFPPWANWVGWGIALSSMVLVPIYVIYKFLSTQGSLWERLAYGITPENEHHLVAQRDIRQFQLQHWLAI
# Rattus norvegicus [4] = test: Ex vivo receptor occupancy at histamine H3 receptor in rat at 0.3 mg/kg, sc; type: functional; conditions: route subcutaneous; summary of the method: as §1
# [5] = Half life in po and iv dosed rat; type: ADME, organism-based; conditions: in vivo
# [6] = Bioavailability in po dosed rat; type: ADME, organism-based; conditions: in vivo
# Histamine H3 receptor [7] = target: T1, Histamine H3 receptor (Homo sapiens, UniProt Q9Y5N1); test: Antagonist activity at human histamine H3 receptor; type: functional; conditions: read-out: pA2 (converted)
# T1 sequence (Q9Y5N1 whole entry): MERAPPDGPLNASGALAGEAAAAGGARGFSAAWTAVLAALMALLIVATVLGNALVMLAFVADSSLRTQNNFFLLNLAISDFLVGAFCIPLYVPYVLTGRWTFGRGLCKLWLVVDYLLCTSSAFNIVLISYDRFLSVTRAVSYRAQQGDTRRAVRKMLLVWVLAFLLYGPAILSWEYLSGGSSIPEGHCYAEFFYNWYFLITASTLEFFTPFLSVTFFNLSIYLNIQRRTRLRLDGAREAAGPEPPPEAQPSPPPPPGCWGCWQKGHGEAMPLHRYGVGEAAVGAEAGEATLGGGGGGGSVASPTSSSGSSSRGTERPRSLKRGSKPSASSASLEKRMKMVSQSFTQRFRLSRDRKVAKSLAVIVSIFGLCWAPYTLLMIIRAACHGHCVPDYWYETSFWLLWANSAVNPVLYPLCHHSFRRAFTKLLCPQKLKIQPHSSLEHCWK
# [8] = target: Sodium-dependent dopamine transporter (Homo sapiens, UniProt Q01959); test: Inhibition of [3H]WIN-uptake in human DAT expressed in CHO cells; type: cell-based
# Sodium-dependent dopamine transporter, sequence (Q01959 whole entry): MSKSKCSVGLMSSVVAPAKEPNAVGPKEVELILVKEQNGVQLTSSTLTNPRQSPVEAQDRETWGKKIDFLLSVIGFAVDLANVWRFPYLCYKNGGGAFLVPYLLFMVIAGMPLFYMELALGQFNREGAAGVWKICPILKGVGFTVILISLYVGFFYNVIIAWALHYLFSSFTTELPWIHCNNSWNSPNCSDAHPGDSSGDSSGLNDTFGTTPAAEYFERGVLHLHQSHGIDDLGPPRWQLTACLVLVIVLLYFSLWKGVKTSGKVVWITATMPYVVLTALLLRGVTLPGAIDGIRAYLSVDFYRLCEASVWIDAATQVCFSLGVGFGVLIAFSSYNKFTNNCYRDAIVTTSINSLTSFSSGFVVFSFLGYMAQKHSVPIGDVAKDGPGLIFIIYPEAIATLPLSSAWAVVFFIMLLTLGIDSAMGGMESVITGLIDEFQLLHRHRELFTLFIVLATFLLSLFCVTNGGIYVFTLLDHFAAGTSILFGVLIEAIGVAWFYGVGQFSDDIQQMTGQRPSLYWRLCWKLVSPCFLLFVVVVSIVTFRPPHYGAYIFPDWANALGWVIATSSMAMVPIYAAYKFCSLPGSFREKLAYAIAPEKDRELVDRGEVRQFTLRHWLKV
# Summary of the method: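 Human DAT expressed in CHO cells; membranes were incubated on ice for 2 h with 10.9 nM [3H]-WIN 35,428, then harvested by rapid filtration. Nonspecific binding was defined with GBR-12909. Ki values are means of at least three experiments run in triplicate, with SEM.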
# [9] = target: 5-hydroxytryptamine receptor 5A (Homo sapiens) (UniProt P47898); test: Binding affinity at 5HT5A receptor at 1 uM
# 5-hydroxytryptamine receptor 5A (Homo sapiens), sequence (P47898 whole entry): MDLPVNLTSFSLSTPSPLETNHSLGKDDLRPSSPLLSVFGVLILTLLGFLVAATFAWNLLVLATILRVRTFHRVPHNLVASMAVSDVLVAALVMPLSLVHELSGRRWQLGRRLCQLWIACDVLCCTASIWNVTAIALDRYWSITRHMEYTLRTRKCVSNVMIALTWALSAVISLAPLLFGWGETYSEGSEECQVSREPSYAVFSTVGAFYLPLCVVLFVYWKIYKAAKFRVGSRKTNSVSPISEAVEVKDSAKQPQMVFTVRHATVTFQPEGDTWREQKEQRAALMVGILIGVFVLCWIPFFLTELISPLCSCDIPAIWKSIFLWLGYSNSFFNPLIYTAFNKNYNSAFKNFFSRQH
# [10] = Plasma clearance in po and iv dosed rat; type: ADME, organism-based
# [11] = target: T2, B2 bradykinin receptor (Homo sapiens) (UniProt P30411); test: Binding affinity at bradykinin B2 receptor at 1 uM
# T2 sequence (whole entry): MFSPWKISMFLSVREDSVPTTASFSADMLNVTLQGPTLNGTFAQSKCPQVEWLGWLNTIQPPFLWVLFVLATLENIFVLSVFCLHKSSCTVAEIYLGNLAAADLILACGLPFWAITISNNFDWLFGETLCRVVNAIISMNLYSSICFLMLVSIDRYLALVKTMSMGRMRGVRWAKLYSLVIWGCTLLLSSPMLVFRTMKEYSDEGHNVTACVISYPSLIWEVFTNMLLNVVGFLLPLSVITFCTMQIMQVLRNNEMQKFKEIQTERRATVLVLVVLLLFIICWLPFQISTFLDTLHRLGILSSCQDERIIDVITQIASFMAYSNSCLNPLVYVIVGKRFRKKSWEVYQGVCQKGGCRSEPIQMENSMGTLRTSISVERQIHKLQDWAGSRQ
# [12] = test system: Voltage-gated calcium channel; test: Binding affinity for calcium channel at 1 uM; type: protein-complex assay; conditions: human
# [13] = target: Adenosine receptor A2a (Homo sapiens) (UniProt P29274); test: Binding affinity at adenosine A2A receptor at 1 uM
# Adenosine receptor A2a (Homo sapiens), sequence (P29274 whole entry): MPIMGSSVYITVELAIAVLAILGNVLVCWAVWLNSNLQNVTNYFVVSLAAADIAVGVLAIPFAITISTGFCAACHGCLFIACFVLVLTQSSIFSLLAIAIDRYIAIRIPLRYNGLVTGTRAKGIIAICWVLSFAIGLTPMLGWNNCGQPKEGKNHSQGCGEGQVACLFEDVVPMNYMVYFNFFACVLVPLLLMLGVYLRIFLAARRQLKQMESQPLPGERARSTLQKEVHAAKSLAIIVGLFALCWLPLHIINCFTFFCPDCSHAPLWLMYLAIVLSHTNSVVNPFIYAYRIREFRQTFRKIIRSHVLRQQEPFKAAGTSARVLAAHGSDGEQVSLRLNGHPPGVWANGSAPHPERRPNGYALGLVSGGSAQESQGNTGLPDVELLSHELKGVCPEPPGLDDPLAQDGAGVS
# Histamine H3 receptor [14] = target: T1, Histamine H3 receptor; test: Binding affinity at human histamine H3 receptor
# [15] = target: T3, Cholecystokinin receptor type A (Homo sapiens) (UniProt P32238); test: Binding affinity at CCKA receptor at 1 uM
# T3 sequence (whole entry): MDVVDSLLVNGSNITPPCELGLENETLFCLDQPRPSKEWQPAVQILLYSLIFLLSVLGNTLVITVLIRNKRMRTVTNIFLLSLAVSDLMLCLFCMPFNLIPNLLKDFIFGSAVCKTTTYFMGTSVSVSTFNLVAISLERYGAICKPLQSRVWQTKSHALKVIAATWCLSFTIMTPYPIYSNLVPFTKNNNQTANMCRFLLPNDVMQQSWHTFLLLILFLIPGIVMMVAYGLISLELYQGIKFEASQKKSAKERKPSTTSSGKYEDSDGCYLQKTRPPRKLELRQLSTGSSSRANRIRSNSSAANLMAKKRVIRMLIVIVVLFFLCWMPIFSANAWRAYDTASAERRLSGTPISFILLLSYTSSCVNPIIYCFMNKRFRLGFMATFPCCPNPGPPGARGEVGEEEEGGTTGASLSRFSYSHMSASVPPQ
# [16] = Volume of distribution at steady state in po and iv dosed rat; type: ADME, organism-based; conditions: in vivo, read-out: Vdss
# [17] = Cmax in rat brain at 10 mg/kg, po; type: ADME, organism-based; parameters: dose 10 mg/kg, route oral
concentration (Brain) [nM],Activity [2],pKi [3],half-life [5] [h],bioavailability [6] [%],Kb (Histamine H3 receptor [7]) [nM],pKi [8],Activity [9],clearance [10] [mL/min/kg],Activity [11],Activity [12],Activity [13],pKi (Histamine H3 receptor [14]),Activity [15],Vd [16] [L/kg],Cmax [17] [nM],Compound,Activity (Rattus norvegicus [1]) [%],Activity (Rattus norvegicus [4]) [%]
880,Not Active,6.92,9,5,0.891,6.99,inactive,18.1,inactive,Not Active,inactive,8.25,inactive,6.8,,COc1ccc([C@@H]2CN(C)Cc3cc(OCCCN4CCOC[C@@H]4C)ccc32)cc1,100,100
670,Not Active,6.97,6.6,38,,7.54,inactive,14,inactive,Not Active,inactive,,inactive,5.1,9600,CSc1ccc(C2CN(C)Cc3cc(OCCCN4CCOCC4)ccc32)cc1 (racemic),100,100
,,,,,,,inactive,,inactive,,inactive,,inactive,,,CSc1ccc(C2CN(C)Cc3cc(OCCCN4CCC(F)CC4)ccc32)cc1 (racemic),,
